The source of these data is ChEMBL document CHEMBL4393735, “Molecular modelling, synthesis, and biological evaluations of a 3,5-disubstituted isoxazole fatty acid analogue as a PPARα-selective agonist” (Bioorg Med Chem, 2019).

Assay [1] has as its target T1, Peroxisome proliferator-activated receptor alpha (Homo sapiens) (UniProt Q07869).
T1 sequence (whole entry): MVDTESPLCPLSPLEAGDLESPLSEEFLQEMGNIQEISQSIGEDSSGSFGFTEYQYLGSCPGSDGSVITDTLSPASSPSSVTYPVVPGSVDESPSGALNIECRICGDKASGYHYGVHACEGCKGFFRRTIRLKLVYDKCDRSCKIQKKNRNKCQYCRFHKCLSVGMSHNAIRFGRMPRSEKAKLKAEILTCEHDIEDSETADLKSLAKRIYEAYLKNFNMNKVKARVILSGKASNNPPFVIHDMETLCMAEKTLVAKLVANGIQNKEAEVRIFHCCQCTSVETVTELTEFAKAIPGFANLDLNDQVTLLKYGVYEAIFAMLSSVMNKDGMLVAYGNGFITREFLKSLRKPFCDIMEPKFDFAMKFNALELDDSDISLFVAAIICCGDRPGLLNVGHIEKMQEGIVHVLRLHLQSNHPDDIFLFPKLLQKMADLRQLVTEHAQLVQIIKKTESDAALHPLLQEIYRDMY
As to the kind of experiment: Agonist activity at PPARalpha in human Huh7 cells assessed as activation of CPT1A mRNA expression at 50 uM measured after 18 hrs by qRT-PCR analysis. It counts as cell-based. Summed up:
(§1)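 Treatment for 18 h at 50 μM (or 1 μM for the 1 μM agents), DMSO vehicle. Harvested for qPCR. mRNA normalized to TBP by the comparative threshold method, expressed relative to DMSO control. Two biological replicates run in duplicate, mean ± SEM. Primary hepatocytes came from male C57BL/6N mice aged 7–8 weeks, isolated by portal-vein perfusion and digestion, seeded on collagen I and used on day 2. HuH-7 cells were kept in DMEM with 10% FBS and ITS.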
For orientation: Real-time PCR tracks product formation cycle by cycle.

Assay [2] concerns the target T1, Peroxisome proliferator-activated receptor alpha (Homo sapiens). The assay can be described thus: Agonist activity at full length human FLAG-tagged GAL4-DBD fused PPARalpha LBD (168 to 468 residues) expressed in COS1 cells at 25 to 50 uM measured after 18 hrs by dual luciferase reporter gene assay. It is filed as cell-based. In a few lines: (§2)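 COS-1 cells were transfected using Lipofectamine 2000 with GAL4-DBD–human NR-LBD plasmid, a 5×UAS-SV40 firefly luciferase reporter and pRL-CMV. After 6 h, cells were treated with 0, 25 or 50 μM in 0.1% DMSO (final) for 18 h. Firefly signal was normalized to Renilla, then to DMSO control and GAL4-only. Three biological replicates in quadruplicate, mean ± SEM, two-way ANOVA with Bonferroni.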

In assay [3] the target is T2, Peroxisome proliferator-activated receptor alpha (Mus musculus) (UniProt P23204).
T2 sequence (whole entry): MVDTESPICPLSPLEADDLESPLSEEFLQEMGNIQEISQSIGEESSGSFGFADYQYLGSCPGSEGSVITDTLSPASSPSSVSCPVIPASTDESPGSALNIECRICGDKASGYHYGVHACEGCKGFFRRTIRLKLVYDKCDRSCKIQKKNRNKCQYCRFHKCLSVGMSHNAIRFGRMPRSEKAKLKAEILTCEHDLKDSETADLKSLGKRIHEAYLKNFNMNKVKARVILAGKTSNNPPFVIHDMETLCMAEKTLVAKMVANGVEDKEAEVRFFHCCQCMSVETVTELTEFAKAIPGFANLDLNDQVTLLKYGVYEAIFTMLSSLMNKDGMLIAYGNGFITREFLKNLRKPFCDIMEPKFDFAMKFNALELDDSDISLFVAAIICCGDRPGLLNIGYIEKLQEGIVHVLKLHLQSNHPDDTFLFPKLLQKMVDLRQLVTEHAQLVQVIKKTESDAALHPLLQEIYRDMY
The assay can be described thus: Agonist activity at PPARalpha in C57BL/6N mouse primary hepatocytes assessed as SREBF1 mRNA expression at 50 uM measured after 18 hrs by qRT-PCR analysis. It counts as cell-based. In a few lines:
as §1

For assay [4], the system named is SGBS. As to the kind of experiment: Upregulation of ACSL1 gene expression in human preadipocyte derived from Simpson-Golabi-Behmel syndrome (SGBS) patient at 25 uM measured for 12 days by qRT-PCR analysis. It is filed as functional, cell-based. In a few lines: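 SGBS cells were differentiated with serum-free induction medium containing 25 μM test agent, 2 μM rosiglitazone or 0.1% DMSO from day 0. IBMX and dexamethasone were removed on day 4 and medium was renewed on day 8. RNA was taken on days 0, 4, 8 and 12 for qPCR, normalized to TBP and to day 0. At least three biological replicates in duplicate, two-way ANOVA with Bonferroni.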

Assay [5] deals with T3, Peroxisome proliferator-activated receptor gamma (Homo sapiens) (UniProt P37231).
T3 sequence (whole entry): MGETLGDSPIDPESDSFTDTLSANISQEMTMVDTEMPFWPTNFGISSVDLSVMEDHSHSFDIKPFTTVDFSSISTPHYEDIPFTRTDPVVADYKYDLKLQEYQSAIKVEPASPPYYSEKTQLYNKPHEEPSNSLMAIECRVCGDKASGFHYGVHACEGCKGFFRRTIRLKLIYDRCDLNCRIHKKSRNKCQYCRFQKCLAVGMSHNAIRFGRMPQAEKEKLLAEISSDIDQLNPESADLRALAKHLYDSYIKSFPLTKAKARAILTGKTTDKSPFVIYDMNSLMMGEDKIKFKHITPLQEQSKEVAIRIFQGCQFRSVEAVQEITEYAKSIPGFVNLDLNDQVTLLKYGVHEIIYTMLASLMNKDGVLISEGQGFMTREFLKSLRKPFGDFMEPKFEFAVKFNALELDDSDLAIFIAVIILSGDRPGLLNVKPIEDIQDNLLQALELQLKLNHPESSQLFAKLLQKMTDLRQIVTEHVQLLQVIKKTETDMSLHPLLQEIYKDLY
As to the kind of experiment: Agonist activity at full length human FLAG-taggedGAL4-DBD fused PPARgamma LBD (205 to 505 residues) expressed in COS1 cells at 25 to 50 uM measured after 18 hrs by dual luciferase reporter gene assay. It is filed as cell-based. Summed up:
as §2
A general note: A reporter such as luciferase makes a cellular process visible.

Assay [6] deals with T1, Peroxisome proliferator-activated receptor alpha (Homo sapiens). The assay can be described thus: Agonist activity at PPARalpha in human Huh7 cells assessed as PPARA mRNA expression at 50 uM measured after 18 hrs by qRT-PCR analysis. It counts as cell-based. In a few lines: as §1
Assay [7] shares this target. The assay can be described thus: Agonist activity at full length human FLAG-tagged GAL4-DBD fused PPARalpha LBD (168 to 468 residues) expressed in COS1 cells transfected with hRXRalpha and hCPT1A-driven reporter assessed as increase in CPT1A mRNA level at 50 uM measured after 18 hrs by dual luciferase reporter gene assay. It is filed as cell-based. In a few lines:
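COS-1 cells were transfected with full-length human PPARα (or PPARγ) plus RXRα expression plasmids, with a wild-type or PPRE-mutated CPT1A-intronic (or PLIN1) luciferase reporter and pRL-CMV. Cells were treated with 50 μM in 0.1% DMSO (final) for 18 h. Dual-luciferase read-out normalized to DMSO control. Three biological replicates in quadruplicate, mean ± SEM.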

The subject of assay [8] is SGBS. As to the kind of experiment: Induction of adipocyte differentiation in human preadipocyte derived from Simpson-Golabi-Behmel syndrome (SGBS) patient assessed as lipid accumulation at 25 uM measured for 12 days by Oil red O staining based microscopic analysis. It counts as functional, cell-based. Summed up:
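Differentiation of SGBS preadipocytes was started in serum-free medium with transferrin, insulin, T3, hydrocortisol, IBMX and dexamethasone, plus 25 μM test agent, 2 μM rosiglitazone or 0.1% DMSO. On day 4 medium was switched to lack IBMX and dexamethasone, and it was renewed on day 8. Cells were fixed with 4% PFA and stained with 0.3% Oil Red O on days 0, 4, 8 and 12, then photographed.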

The source made the active and inactive calls.

Take `CCCCCCCc1cc(CCCCCC(=O)O)no1`: the result (in assay [1]; in assay [2]; in assay [3]; in the assay with SGBS [4]; in assay [7]; in the assay with SGBS [8]) was Active. In addition, the result in assay [5] and in assay [6] was inactive.
